Our source for the IC50, Activity and Ki values is ChEMBL document CHEMBL3769387, “α-Glucosidase inhibition and antihyperglycemic activity of flavonoids from Ampelopsis grossedentata and the flavonoid derivatives” (Bioorg Med Chem, 2016).

Molecules are shown by their SMILES. Activity calls are given as the source filed them. No cut-off for these calls is given here.

Experiment [1] is described as follows: Inhibition of Saccharomyces cerevisiae alpha-glucosidase using p-nitrophenyl-alpha-D-glucopyranoside as substrate preincubated for 10 mins followed by substrate addition measured after 30 mins by microplate reader analysis. In a few lines:
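α-Glucosidase 0.1 U/mL and p-NPG 1.0 mM in 0.1 M potassium phosphate pH 6.7; samples in DMSO. Inhibitor preincubated with enzyme 10 min at 37 °C, substrate added, 30 min at 37 °C, stopped with 1 M Na2CO3; absorbance 405 nm with blank correction. Five concentrations, triplicate; IC50 as mean ± SEM of three independent experiments.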

Experiment [2] deals with Mus musculus. Put plainly: Hypoglycemic effect in Kunming mouse assessed as reduction in fasting blood glucose level at 10 mg/kg, po measured at 1.5 to 9 hrs post dose by glucometry analysis. The experiment is classed as functional, organism-based. In a few lines: (§1)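 Fasted normal Kunming mice (4–6 weeks) given single oral dose suspended in 0.5 % CMC–Na; control group received vehicle only. Tail-vein glucose measured by glucometer at 0, 1.5, 3, 5, 7 and 9 h after administration. Six mice per group; mean ± SEM, one-way ANOVA followed by Tukey's or Dunnett's test versus control.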

The subject of experiment [3] is Mus musculus. The experiment can be described thus: Hypoglycemic effect in Kunming mouse model of STZ-induced diabetes assessed as reduction in fasting blood glucose level at 10 mg/kg, po measured at 1.5 to 9 hrs post dose by glucometry analysis. The experiment is classed as functional, organism-based. The procedure, abridged:
(§2)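 STZ-diabetic Kunming mice (single i.p. streptozotocin 100 mg/kg in citrate buffer pH 4.5, fasting; glucose checked day 7), fasted, dosed orally in 0.5 % CMC–Na with vehicle-only controls. Tail-vein glucometer readings at 0, 1.5, 3, 5, 7 and 9 h post-dose; percent change relative to vehicle group. n = 6; mean ± SEM, one-way ANOVA with post-hoc test.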

A short description of experiment [4]: Competitive inhibition of Saccharomyces cerevisiae alpha-glucosidase using p-nitrophenyl-alpha-D-glucopyranoside as substrate by Lineweaver-Burk plot analysis. In a few lines: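 Enzyme kinetics run with rising concentrations of 4-nitrophenyl α-D-glucopyranoside and of inhibitor; mode of inhibition assigned from Lineweaver–Burk plots under Michaelis–Menten kinetics.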

Experiment [5] has as its system Mus musculus. Put plainly: Antihyperglycemic effect in Kunming mouse assessed as reduction in postprandial blood glucose level at 50 and 100 mg/kg, po administered 30 mins before sucrose challenge measured after 30 to 90 mins by oral sucrose tolerance test. The experiment is classed as functional, organism-based. In a few lines:
(§3)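 Male/female unspecified Kunming mice, 4–6 weeks old, fasted. Oral dosing suspended in 0.5 % CMC–Na (controls given vehicle alone); sucrose 3 g/kg orally 30 min later. Six mice per group; mean ± SEM, one-way ANOVA with Tukey's or Dunnett's test.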

The test system of experiment [6] is Mus musculus. The experiment can be described thus: Antihyperglycemic effect in Kunming mouse model of STZ-induced diabetes assessed as reduction in postprandial blood glucose level at 50 and 100 mg/kg, po administered 30 mins before sucrose challenge measured after 30 to 90 mins by oral sucrose tolerance test. The experiment is classed as functional, organism-based. The procedure, abridged: (§4)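 Diabetes induced in Kunming mice (4–6 weeks) by single i.p. streptozotocin 100 mg/kg in citrate buffer pH 4.5 under fasting, glucose checked on day 7. Fasted mice dosed orally in 0.5 % CMC–Na (vehicle controls), then sucrose 3 g/kg orally after 30 min; tail-vein glucometer readings at 0–3.0 h post-load. n = 6; mean ± SEM, one-way ANOVA with post-hoc test.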

The test system of experiment [7] is Mus musculus. The experiment can be described thus: Antihyperglycemic effect in Kunming mouse assessed as reduction in postprandial blood glucose level at 25 mg/kg, po administered 30 mins before sucrose challenge measured after 30 to 90 mins by oral sucrose tolerance test. The experiment is classed as functional, organism-based. The procedure, abridged: as §3

The subject of experiment [8] is Mus musculus. Put plainly: Antihyperglycemic effect in Kunming mouse model of STZ-induced diabetes assessed as reduction in postprandial blood glucose level at 25 mg/kg, po administered 30 mins before sucrose challenge measured after 30 to 90 mins by oral sucrose tolerance test. The experiment is classed as functional, organism-based. The procedure, abridged:
as §4

For experiment [9], the system named is Mus musculus. The experiment can be described thus: Hypoglycemic effect in Kunming mouse model of STZ-induced diabetes assessed as reduction in fasting blood glucose level at 100 mg/kg, po measured at 1.5 hrs post dose by glucometry analysis relative to control. The experiment is classed as functional. Also noted: scale not given: the % may be the effect or the level left. In a few lines:
as §2

The test system of experiment [10] is Mus musculus. Put plainly: Hypoglycemic effect in Kunming mouse model of STZ-induced diabetes assessed as reduction in fasting blood glucose level at 100 mg/kg, po measured at 3 hrs post dose by glucometry analysis relative to control. The experiment is classed as functional. Also noted: scale not given: the % may be the effect or the level left. The procedure, abridged: as §2

The test system of experiment [11] is Mus musculus. The experiment can be described thus: Hypoglycemic effect in Kunming mouse model of STZ-induced diabetes assessed as reduction in fasting blood glucose level at 100 mg/kg, po measured at 5 hrs post dose by glucometry analysis relative to control. Set-up: scale not given: the % may be the effect or the level left. The experiment is classed as functional. In a few lines:
as §2

Experiment [12] deals with Mus musculus. Put plainly: Hypoglycemic effect in Kunming mouse model of STZ-induced diabetes assessed as reduction in fasting blood glucose level at 100 mg/kg, po measured at 7 hrs post dose by glucometry analysis relative to control. Also noted: scale not given: the % may be the effect or the level left. The experiment is classed as functional. The procedure, abridged:
as §2

In experiment [13] the test system is Mus musculus. Put plainly: Hypoglycemic effect in Kunming mouse model of STZ-induced diabetes assessed as reduction in fasting blood glucose level at 100 mg/kg, po measured at 9 hrs post dose by glucometry analysis relative to control. The experiment is classed as functional. Set-up: scale not given: the % may be the effect or the level left. In a few lines:
as §2

Experiment [14] relates to Mus musculus. Put plainly: Hypoglycemic effect in Kunming mouse model of STZ-induced diabetes assessed as reduction in fasting blood glucose level at 50 mg/kg, po measured at 1.5 hrs post dose by glucometry analysis relative to control. The experiment is classed as functional. Set-up: scale not given: the % may be the effect or the level left. In a few lines:
as §2

The test system of experiment [15] is Mus musculus. The experiment can be described thus: Hypoglycemic effect in Kunming mouse model of STZ-induced diabetes assessed as reduction in fasting blood glucose level at 50 mg/kg, po measured at 3 hrs post dose by glucometry analysis relative to control. Also noted: scale not given: the % may be the effect or the level left. The experiment is classed as functional. The procedure, abridged: as §2

Experiment [16] has as its system Mus musculus. Put plainly: Hypoglycemic effect in Kunming mouse model of STZ-induced diabetes assessed as reduction in fasting blood glucose level at 50 mg/kg, po measured at 5 hrs post dose by glucometry analysis relative to control. Also noted: scale not given: the % may be the effect or the level left. The experiment is classed as functional. In a few lines: as §2

In experiment [17] the test system is Mus musculus. The experiment can be described thus: Hypoglycemic effect in Kunming mouse model of STZ-induced diabetes assessed as reduction in fasting blood glucose level at 50 mg/kg, po measured at 7 hrs post dose by glucometry analysis relative to control. The experiment is classed as functional. Set-up: scale not given: the % may be the effect or the level left. In a few lines: as §2

Experiment [18] deals with Mus musculus. The experiment can be described thus: Hypoglycemic effect in Kunming mouse model of STZ-induced diabetes assessed as reduction in fasting blood glucose level at 50 mg/kg, po measured at 9 hrs post dose by glucometry analysis relative to control. The experiment is classed as functional. Set-up: scale not given: the % may be the effect or the level left. The procedure, abridged: as §2

Experiment [19] has as its system Mus musculus. Put plainly: Hypoglycemic effect in Kunming mouse assessed as reduction in fasting blood glucose level at 25 to 100 mg/kg, po measured at 1.5 to 9 hrs post dose by glucometry analysis. The experiment is classed as functional, organism-based. The procedure, abridged:
as §1

`O=c1c(O)c(-c2cc(O)c(OCCO)c(O)c2)oc2cc(O)cc(O)c12`: the IC50 (usually the midpoint of a concentration-inhibition curve) in experiment [1] turned out to be 84.5 µM.

With `O=c1c(O)c(-c2cc(O)c(OCCN(CCO)c3ccccc3)c(O)c2)oc2cc(O)cc(O)c12`, the midpoint of inhibition in experiment [1], the IC50, lay at 41.1 µM.

As to `O=C1c2c(O)cc(O)cc2O[C@H](c2cc(O)c(O)c(O)c2)[C@H]1O` [AMPELOPSIN], half-maximal inhibition in [1] (IC50) was put at 634 µM.

Consider `O=c1c(O)c(-c2cc(O)c(OCCOCCOCCO)c(O)c2)oc2cc(O)cc(O)c12`, for which the IC50 in experiment [1] was found to be 233 µM.

Consider `O=c1c(O)c(-c2cc(O)c(OCCOCCO)c(O)c2)oc2cc(O)cc(O)c12`, for which half-maximal inhibition in experiment [1] (IC50) was put at 43.8 µM.

Take `C[C@@H]1O[C@@H](O[C@@H]2[C@@H](O)[C@H](O)[C@H](O[C@H]3[C@H](O)[C@@H](O)C(O)O[C@@H]3CO)O[C@H]2CO)[C@@H](O)[C@H](O)[C@H]1N[C@H]1C=C(CO)[C@@H](O)[C@H](O)[C@H]1O` (stereo partly drawn): in experiment [1], half-maximal inhibition (IC50) was put at 720 µM.

In turn, `C[C@@H]1O[C@@H](Oc2c(-c3cc(O)c(O)c(O)c3)oc3cc(O)cc(O)c3c2=O)[C@H](O)[C@H](O)[C@H]1O` registered an IC50 in experiment [1] of 838 µM.

In experiment [1], `O=c1c(O)c(-c2cc(O)c(O)c(O)c2)oc2cc(O)cc(O)c12` [MYRICETIN] registered an IC50 of 319 µM.

Take `COc1ccc(Cl)cc1C(=O)NCCc1ccc(S(=O)(=O)NC(=O)NC2CCCCC2)cc1`: the outcome in the experiment with Mus musculus [2] and in the experiment on Mus musculus [3] was Active.

In experiment [1], `O=c1c(O)c(-c2cc(O)c(OCCOCCOCCOCCO)c(O)c2)oc2cc(O)cc(O)c12` returned an IC50 of 463 µM.

Molecule `Cc1ccc(S(=O)(=O)N(CCO)CCOc2c(O)cc(-c3oc4cc(O)cc(O)c4c(=O)c3O)cc2O)cc1` showed an IC50 in experiment [1] of 9.3 µM. Moreover, the affinity in [4] corresponds to a Ki of 10.3 µM. For the same molecule, the result with Mus musculus [5] and in the experiment on Mus musculus [6] was Active. Moreover, the result in the experiment with Mus musculus [7], with Mus musculus [8] and with Mus musculus [19] was inactive. For the same molecule, the Activity in the experiment on Mus musculus [9] was determined as 37%; in the experiment on Mus musculus [10], 45.1%; with Mus musculus [11], 60%; in the experiment with Mus musculus [12], 65.4%; in the experiment on Mus musculus [13], 67.3%; with Mus musculus [14], 27.8%. Further, the Activity with Mus musculus [15] worked out at 35.9%; in the experiment on Mus musculus [16], 47.3%; in the experiment with Mus musculus [17] it was 59.6%; in the experiment with Mus musculus [18] it was 61.5%.
